# Experimental data taken from ChEMBL document CHEMBL3525937, “Drug efflux transporter multidrug resistance-associated protein 5 affects sensitivity of pancreatic cancer cell lines to the nucleoside anticancer drug 5-fluorouracil” (Drug Metab Dispos, 2011).
# pIC50: −log10 of the molar value. Calls of active or inactive are those of the source. The calls are words filed in the database; no cut-off is given here.
# Tests used:
# [1] = Cytotoxicity against human Colo-357 cells by crystal violet staining; type: functional, cell-based; details: COLO357
# In short: (§1)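 Cells plated at 5000–10,000 per well and left 24 h, then exposed to drug in medium for the set time at 37°C, 5% CO2. Washed with PBS, fixed 15 min in 4% paraformaldehyde and stained 5 min with 0.5% crystal violet in methanol. Lysed in 1% SDS, OD read at 570 nm with untreated cells as 100%. IC50 fitted by nonlinear sigmoidal regression over at least five concentrations, each in triplicate; three independent experiments.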
# [2] = Cytotoxicity against human Aspc-1 cells by crystal violet staining; type: functional, cell-based; details: ASPC1; in short: as §1
# [3] = Cytotoxicity against human Patu-T cells by crystal violet staining; type: functional, cell-based; details: PaTu 8988t; in short: as §1
# DAN-G = assay: Cytotoxicity against human DAN-G cells by crystal violet staining; type: functional, cell-based; in short: as §1
# [4] = Cytotoxicity against human Patu-02 cells by crystal violet staining; type: functional, cell-based; in short: as §1
# [5] = Cytotoxicity against human Patu-S cells by crystal violet staining; type: functional, cell-based; in short: as §1
# [6] = Cytotoxicity against human PANC1 cells by crystal violet staining; type: functional, cell-based; details: PANC-1; in short: as §1
# [7] = Cytotoxicity against human T3M4 cells by crystal violet staining; type: functional, cell-based; in short: as §1
# [8] = Cytotoxicity against human MRP5 knockdown Patu-02 cells assessed as increase of cell death at 100 uM after 48 hrs using propidium iodide staining by cytofluorometric analysis; type: functional
# In short: (§2)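 Patu-02 cells stably transfected with an MRP5 siRNA expression vector or empty vector (hygromycin B selected, single-cell cloned, RT-PCR screened) were exposed to 5-FU (3.3–100 M) for 48 h. Cell death was measured as PI uptake (2 g/ml, 5 min, 4°C, dark) by flow cytometry on 10,000 gated cells. Three assays were run in triplicate.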
# [9] = Cytotoxicity against human Colo-357 cells expressing MRP5 assessed as cell killing at 1 uM after 48 hrs using propidium iodide staining by cytofluorometric analysis; type: functional, COLO357
# In short: (§3)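 Colo-357 cells stably transfected with pcDNA3.1/hygro-MRP5 or empty vector were cultured with 5-FU (1–33 M) for 48 h. Cells were harvested, stained with 2 g/ml propidium iodide in PBS for 5 min at 4°C in the dark, and PI uptake was read by flow cytometry (10,000 cells, debris gated out). Values are the percentage of dead cells from three assays in triplicate.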
# [10] = Cytotoxicity against human Patu-02 cells assessed as increase of cell death at 3.3 uM after 48 hrs using propidium iodide staining by cytofluorometric analysis; type: functional; in short: as §2
# PaTu 8988t = assay: Induction of thymidylate synthase expression in human Patu-T cells after 6 months by RT-PCR analysis relative to control; type: functional, cell-based
# In short: (§4)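 Patu-8988T cells were cultured 6 months with increasing 5-FU, then kept at least 1 week drug-free. Transcripts were quantified by real-time RT-PCR on 20 ng cDNA with a Tris/KCl/MgCl2 platinum Taq master mix and ROX reference. Expression is reported relative to untreated parental Patu-T cells.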
# [11] = Cytotoxicity against human MRP5 knockdown Patu-02 cells assessed as increase of cell death at 10 uM after 48 hrs using propidium iodide staining by cytofluorometric analysis; type: functional; in short: as §2
# [12] = target: T1, ATP-binding cassette sub-family C member 5 (Homo sapiens, UniProt O15440); assay: Activity at MRP5 in human Colo-357 cells assessed as increase of drug efflux after 60 mins relative to wild type cells; type: ADME, cell-based; details: colo357, 1 h
# T1 sequence (O15440 whole entry): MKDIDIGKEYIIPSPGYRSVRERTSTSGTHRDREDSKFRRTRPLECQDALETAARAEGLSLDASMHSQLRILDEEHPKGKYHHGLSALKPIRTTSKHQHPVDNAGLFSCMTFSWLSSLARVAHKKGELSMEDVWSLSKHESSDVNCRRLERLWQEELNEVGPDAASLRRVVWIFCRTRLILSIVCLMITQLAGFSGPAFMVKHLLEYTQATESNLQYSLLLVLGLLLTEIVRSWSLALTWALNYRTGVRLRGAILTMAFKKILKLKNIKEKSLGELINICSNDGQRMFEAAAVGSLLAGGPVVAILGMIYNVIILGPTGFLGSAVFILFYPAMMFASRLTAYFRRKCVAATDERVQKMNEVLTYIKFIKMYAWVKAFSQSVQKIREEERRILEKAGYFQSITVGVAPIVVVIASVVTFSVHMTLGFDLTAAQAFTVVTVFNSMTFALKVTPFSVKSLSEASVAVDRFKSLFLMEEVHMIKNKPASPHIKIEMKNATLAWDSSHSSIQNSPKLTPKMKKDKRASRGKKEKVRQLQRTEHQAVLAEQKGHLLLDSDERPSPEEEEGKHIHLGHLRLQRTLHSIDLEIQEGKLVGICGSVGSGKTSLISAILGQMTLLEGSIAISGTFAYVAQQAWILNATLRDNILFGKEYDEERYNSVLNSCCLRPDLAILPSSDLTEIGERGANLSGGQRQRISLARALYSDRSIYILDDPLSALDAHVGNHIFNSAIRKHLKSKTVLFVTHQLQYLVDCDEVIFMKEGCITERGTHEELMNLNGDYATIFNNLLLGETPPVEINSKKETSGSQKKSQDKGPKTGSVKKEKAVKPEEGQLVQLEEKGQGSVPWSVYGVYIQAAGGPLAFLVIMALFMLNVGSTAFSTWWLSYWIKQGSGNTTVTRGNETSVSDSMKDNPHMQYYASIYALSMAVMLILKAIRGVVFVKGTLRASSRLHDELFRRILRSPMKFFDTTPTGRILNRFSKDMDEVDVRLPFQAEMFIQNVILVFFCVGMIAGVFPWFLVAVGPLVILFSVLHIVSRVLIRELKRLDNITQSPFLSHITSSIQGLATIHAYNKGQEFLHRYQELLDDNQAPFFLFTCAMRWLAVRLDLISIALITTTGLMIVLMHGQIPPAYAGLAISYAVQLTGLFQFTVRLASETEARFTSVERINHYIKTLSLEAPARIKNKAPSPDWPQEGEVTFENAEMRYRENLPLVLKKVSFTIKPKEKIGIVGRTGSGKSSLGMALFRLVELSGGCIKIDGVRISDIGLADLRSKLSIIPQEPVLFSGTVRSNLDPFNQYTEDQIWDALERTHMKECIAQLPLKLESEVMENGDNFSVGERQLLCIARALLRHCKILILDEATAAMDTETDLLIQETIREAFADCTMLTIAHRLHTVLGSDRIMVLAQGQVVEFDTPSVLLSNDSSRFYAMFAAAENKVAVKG
# In short: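 Transfected Colo-357 cells seeded in triplicate were preloaded 2 h with [14C]5-FU in energy-depletion medium (glucose-free, pyruvate-free, sodium azide). After two washes, medium was switched to ordinary drug-free growth medium, and medium radioactivity was sampled at time points over 60 min. Results are expressed as released radioactivity relative to radioactivity accumulated during loading.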
# [13] = Cytotoxicity against human Patu-02 cells assessed as increase of cell death at 100 uM after 48 hrs using propidium iodide staining by cytofluorometric analysis; type: functional; in short: as §2
# [14] = Cytotoxicity against human 5-FU-resistant Patu-T cells by crystal violet staining; type: functional, cell-based; details: PaTu 8988t
# In short: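 Patu-8988T subclones were selected with rising 5-FU over 6 months, then kept drug-free at least 1 week. Cells were plated at 5000–10,000/well, left 24 h, then drug-exposed. They were fixed in 4% paraformaldehyde, stained with 0.5% crystal violet in methanol, lysed in 1% SDS, and read at OD 570 nm against untreated cells (100%). At least five concentrations were tested in triplicate, and IC50 was obtained by sigmoidal nonlinear regression.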
# [15] = target: T1, ATP-binding cassette sub-family C member 5; assay: Activity at MRP5 in human Colo-357 cells assessed as decrease of drug accumulation after 2 hrs relative to wild type cells; type: ADME, cell-based; set-up: scale not given: the % may be the effect or the level left; details: colo357, 2 h
# In short: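 Stably transfected Colo-357 (pcDNA3.1/hygro-MRP5 vs empty vector, hygromycin B selected), subconfluent, seeded in triplicate, grown overnight, then incubated at 37°C with 7.6 M [14C]5-FU (0.4 Ci/ml, 52 mCi/mmol) for timed intervals. Washed with ice-cold PBS, lysed in 0.2% SDS, scintillation counted, normalised to protein.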
# [16] = Cytotoxicity against human Colo-357 cells expressing MRP5 assessed as cell killing at 33 uM after 48 hrs using propidium iodide staining by cytofluorometric analysis; type: functional, COLO357; in short: as §3
# [17] = Cytotoxicity against human Colo-357 cells assessed as cell killing at 1 uM after 48 hrs using propidium iodide staining by cytofluorometric analysis; type: functional, COLO357; in short: as §3
# [18] = Cytotoxicity against human MRP5 knockdown Patu-02 cells assessed as increase of cell death at 33 uM after 48 hrs using propidium iodide staining by cytofluorometric analysis; type: functional; in short: as §2
# [19] = Cytotoxicity against human Colo-357 cells expressing MRP5 assessed as cell killing at 3 uM after 48 hrs using propidium iodide staining by cytofluorometric analysis; type: functional, COLO357; in short: as §3
# COLO357 = assay: Cytotoxicity against human Colo-357 cells expressing MRP5 assessed as cell killing after 48 hrs using propidium iodide staining by cytofluorometric analysis; type: functional, cell-based; in short: as §3
# [20] = Cytotoxicity against human Patu-02 cells assessed as increase of cell death at 33 uM after 48 hrs using propidium iodide staining by cytofluorometric analysis; type: functional; in short: as §2
# [21] = Cytotoxicity against human Colo-357 cells assessed as cell killing at 3 uM after 48 hrs using propidium iodide staining by cytofluorometric analysis; type: functional, COLO357; in short: as §3
# [22] = Cytotoxicity against human Colo-357 cells assessed as cell killing at 33 uM after 48 hrs using propidium iodide staining by cytofluorometric analysis; type: functional, COLO357; in short: as §3
# [23] = Cytotoxicity against human Patu-02 cells assessed as increase of cell death at 10 uM after 48 hrs using propidium iodide staining by cytofluorometric analysis; type: functional; in short: as §2
# MRP5 [24] = assay: Induction of MRP5 expression in human MRP5 vector transfected Colo-357 cells by RT-PCR analysis relative to control; type: cell-based, COLO357; details: Colo-357 cells transfected with human MRP5 vector, read-out: FC
# In short: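 Colo-357 cells were transfected with pcDNA3.1/hygro-MRP5 or empty vector, split after 48 h and selected in hygromycin B. MRP5 mRNA was measured by quantitative real-time RT-PCR (20 ng cDNA) relative to the vector-only clone.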
# [25] = Cytotoxicity against human Colo-357 cells expressing MRP5 assessed as cell killing at 10 uM after 48 hrs using propidium iodide staining by cytofluorometric analysis; type: functional, COLO357; in short: as §3
# [26] = Cytotoxicity against human Colo-357 cells assessed as cell killing at 10 uM after 48 hrs using propidium iodide staining by cytofluorometric analysis; type: functional, COLO357; in short: as §3
# [27] = Cytotoxicity against human MRP5 knockdown Patu-02 cells assessed as increase of cell death at 3.3 uM after 48 hrs using propidium iodide staining by cytofluorometric analysis; type: functional; in short: as §2
# MRP4 = assay: Induction of MRP4 expression in human Patu-T cells after 6 months by RT-PCR analysis relative to control; type: cell-based, PaTu 8988t; details: read-out: FC; in short: as §4
# [28] = Induction of BCRP expression in human Patu-T cells after 6 months by RT-PCR analysis relative to control; type: ADME, cell-based; details: patu 8988t, 4383 h; in short: as §4
# MRP5 [29] = assay: Induction of MRP5 expression in human Patu-T cells after 6 months by RT-PCR analysis relative to control; type: cell-based, PaTu 8988t; details: read-out: FC; in short: as §4
smiles,measurement,setting,value
Nc1ccn([C@@H]2O[C@H](CO)[C@@H](O)C2(F)F)c(=O)n1 [GEMCITABINE],pIC50,[1],9.44
same,pIC50,[2],8.40
same,pIC50,[3],8.55
same,pIC50,DAN-G,8.47
same,pIC50,[4],8.47
same,pIC50,[5],8.49
same,pIC50,[6],9.00
same,pIC50,[7],8.82
Nc1nc2[nH]cnc2c(=S)[nH]1 [THIOGUANINE],pIC50,[1],5.68
same,pIC50,[2],5.55
same,pIC50,[3],5.46
same,pIC50,DAN-G,5.36
same,pIC50,[4],5.65
same,pIC50,[5],5.66
same,pIC50,[6],5.08
same,pIC50,[7],5.89
Sc1ncnc2nc[nH]c12 [MERCAPTOPURINE ANHYDROUS],pIC50,[1],5.21
same,pIC50,[2],5.61
same,pIC50,[3],5.39
same,pIC50,DAN-G,5.39
same,pIC50,[4],5.01
same,pIC50,[5],4.96
same,pIC50,[6],5.19
same,pIC50,[7],5.58
O=c1[nH]cc(F)c(=O)[nH]1 [FLUOROURACIL],Activity,[8],94%
same,Activity,[9],16.4%
same,Activity,[10],10%
same,Activity,PaTu 8988t,inactive
same,pIC50,[1],5.69
same,Activity,[11],53%
same,fold change (FC),[12],2.1
same,Activity,[13],66%
same,pIC50,[14],4.48
same,Activity,[15],59.2%
same,Activity,[16],44.9%
same,Activity,[17],26.4%
same,Activity,[18],80%
same,Activity,[19],31.2%
same,Activity,COLO357,inactive
same,Activity,[20],63%
same,Activity,[21],45.4%
same,Activity,[22],53%
same,Activity,[23],27%
same,fold induction,MRP5 [24],4.3
same,Activity,[25],39.1%
same,Activity,[26],54.6%
same,pIC50,[2],5.53
same,Activity,[27],36%
same,pIC50,[3],5.68
same,pIC50,DAN-G,5.36
same,fold induction at 4383 h,MRP4,2.5
same,Activity,[28],Not Active
same,pIC50,[4],5.40
same,pIC50,[5],5.53
same,pIC50,[6],5.40
same,fold induction at 4383 h,MRP5 [29],2.4
same,pIC50,[7],6.48
